Columns and labels:
[1] = target: T1, Adenosine receptor A1 (Homo sapiens) (UniProt P30542); test: Allosteric enhancer activity at recombinant human A1 adenosine receptor expressed in CHO cells assessed as change in forskolin-induced cAMP production at 0.01 uM after 6 mins by radioimmunoassay; assay type: functional, cell-based
T1 sequence (whole entry): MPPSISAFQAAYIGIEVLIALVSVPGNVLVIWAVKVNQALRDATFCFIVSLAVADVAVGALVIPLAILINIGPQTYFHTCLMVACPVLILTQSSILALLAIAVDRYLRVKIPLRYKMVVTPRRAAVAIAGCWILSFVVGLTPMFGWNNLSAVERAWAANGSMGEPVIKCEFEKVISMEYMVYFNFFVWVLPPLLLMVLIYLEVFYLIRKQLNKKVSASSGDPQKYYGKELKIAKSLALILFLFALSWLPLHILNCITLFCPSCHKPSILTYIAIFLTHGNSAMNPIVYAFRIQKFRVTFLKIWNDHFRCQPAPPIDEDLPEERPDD
Procedure, shortened: (§1)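 hA1CHO cells (about 8000 fmol/mg protein) thawed from low-passage stocks, grown in Ham's F-12 with 10% FBS and G-418, then plated 48 h. Test compound at 0.01, 0.1, 1 or 10 µM with CPA (0.05–0.1 nM) for 6 min at 36 °C. Stopped with HCl (final 50 mM). cAMP in acidified extracts measured by radioimmunoassay. Reference enhancer run in each experiment. Four experiments per concentration.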

[2] = target: T1, Adenosine receptor A1 (Homo sapiens); test: Allosteric enhancer activity at recombinant human A1 adenosine receptor expressed in CHO cells assessed as change in forskolin-induced cAMP production at 0.1 uM after 6 mins by radioimmunoassay; assay type: functional, cell-based; procedure, shortened: as §1
[3] = target: T1, Adenosine receptor A1 (Homo sapiens); test: Allosteric enhancer activity at recombinant human A1 adenosine receptor expressed in CHO cells assessed as change in forskolin-induced cAMP production at 1 uM after 6 mins by radioimmunoassay; assay type: functional, cell-based; procedure, shortened: as §1
[4] = target: T1, Adenosine receptor A1 (Homo sapiens); test: Allosteric enhancer activity at recombinant human A1 adenosine receptor expressed in CHO cells assessed as change in forskolin-induced cAMP production at 10 uM after 6 mins by radioimmunoassay; assay type: functional, cell-based; procedure, shortened: as §1
[5] = target: T1, Adenosine receptor A1 (Homo sapiens); test: Displacement of [3H]DPCPX from recombinant human A1 adenosine receptor expressed in CHO cells at 10 uM after 120 mins by scintillation counting; assay type: cell-based
Procedure, shortened: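 Membranes from hA1CHO cells incubated with 1 nM [3H]DPCPX in 50 mM Tris–HCl pH 7.4 at 25 °C for 120 min. Compound added from a 100-fold DMSO stock, so 1% DMSO final, also present in controls. Bound ligand separated on GF/B filters and counted by scintillation. Result given as % of control specific binding.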

[6] = target: Adenosine receptor A2a (Homo sapiens) (UniProt P29274); test: Displacement of [3H]ZM241385 from recombinant human A2A adenosine receptor expressed in CHO cells at 10 uM after 60 mins by scintillation counting; assay type: cell-based
Procedure, shortened: (§2)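 Membranes from hA2ACHO cells incubated with 1 nM [3H]ZM 241385 in 50 mM Tris–HCl, 10 mM MgCl2, pH 7.4 at 4 °C for 60 min. Compound added from a 100-fold DMSO stock, 1% DMSO final, also in controls. Separated by GF/B filtration and counted by scintillation. Result given as % of control specific binding.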

[7] = target: T2, Adenosine receptor A3 (Homo sapiens) (UniProt P0DMS8); test: Displacement of [3H]MRE3008F20 from recombinant human A3 adenosine receptor expressed in CHO cells at 10 uM after 120 mins by scintillation counting; assay type: cell-based
T2 sequence (whole entry): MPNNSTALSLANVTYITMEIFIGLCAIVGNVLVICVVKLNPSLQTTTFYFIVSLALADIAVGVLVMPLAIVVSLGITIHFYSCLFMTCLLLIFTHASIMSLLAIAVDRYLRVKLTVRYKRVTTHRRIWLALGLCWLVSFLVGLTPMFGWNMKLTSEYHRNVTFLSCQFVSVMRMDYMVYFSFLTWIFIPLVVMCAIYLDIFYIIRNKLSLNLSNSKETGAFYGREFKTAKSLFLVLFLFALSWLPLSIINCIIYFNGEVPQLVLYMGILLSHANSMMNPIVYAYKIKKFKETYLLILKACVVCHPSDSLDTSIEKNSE
Procedure, shortened: as §2, with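 “from hA3CHO” for “from hA2ACHO”, “with 2” for “with 1”, “nM [3H]MRE 3008F20” for “nM [3H]ZM 241385”, “MgCl2, 1 mM EDTA,” for “MgCl2,”, “for 120” for “for 60”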

[8] = target: T1, Adenosine receptor A1 (Homo sapiens); test: Binding affinity to recombinant human A1 adenosine receptor allosteric site expressed in CHO cells assessed as [3H]CCPA Bmax shift at 10 uM after 90 mins relative to control; assay type: cell-based
Procedure, shortened: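 Saturation binding of [3H]CCPA (0.05–20 nM) to hA1CHO membranes. Membranes pretreated with adenosine deaminase 3 UI/mL for 30 min at 37 °C. Run in triplicate, 90 min at 25 °C, in 50 mM Tris–HCl pH 7.4, with or without test compound at final 10 µM. Nonspecific binding taken with 1 µM R-PIA. Bmax fitted by LIGAND. Shift is the fold of Bmax increase over control.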

[9] = target: T1, Adenosine receptor A1 (Homo sapiens); test: Binding affinity to recombinant human A1 adenosine receptor allosteric site expressed in CHO cells assessed as [3H]DPCPX Bmax shift at 10 uM after 90 mins relative to control; assay type: cell-based
Procedure, shortened: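 Saturation binding of [3H]DPCPX (0.05–20 nM) to hA1CHO membranes, run in triplicate, 90 min at 25 °C, in 50 mM Tris–HCl pH 7.4, with or without test compound at final 10 µM. Nonspecific binding taken with 1 µM DPCPX. KD and Bmax fitted by LIGAND. Shift is the fold of Bmax increase over control.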

[10] = target: T1, Adenosine receptor A1 (Homo sapiens); test: Binding affinity to recombinant human A1 adenosine receptor allosteric site expressed in CHO cells assessed as potentiation of CCPA-induced [3H]DPCPX displacement at 10 uM after 90 mins relative to control; assay type: cell-based
Procedure, shortened: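 Competition of CCPA (0.01 nM–1 µM) against 1 nM [3H]DPCPX on hA1CHO membranes, run in triplicate, 90 min at 25 °C, in 50 mM Tris–HCl pH 7.4, with or without test compound at 10 µM. Nonspecific binding taken with 1 µM DPCPX. Ki by Cheng–Prusoff. Shift = Ki(CCPA)/Ki(CCPA + 10 µM compound).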

Adenosine receptor A2a (Homo sapiens), sequence (P29274 whole entry): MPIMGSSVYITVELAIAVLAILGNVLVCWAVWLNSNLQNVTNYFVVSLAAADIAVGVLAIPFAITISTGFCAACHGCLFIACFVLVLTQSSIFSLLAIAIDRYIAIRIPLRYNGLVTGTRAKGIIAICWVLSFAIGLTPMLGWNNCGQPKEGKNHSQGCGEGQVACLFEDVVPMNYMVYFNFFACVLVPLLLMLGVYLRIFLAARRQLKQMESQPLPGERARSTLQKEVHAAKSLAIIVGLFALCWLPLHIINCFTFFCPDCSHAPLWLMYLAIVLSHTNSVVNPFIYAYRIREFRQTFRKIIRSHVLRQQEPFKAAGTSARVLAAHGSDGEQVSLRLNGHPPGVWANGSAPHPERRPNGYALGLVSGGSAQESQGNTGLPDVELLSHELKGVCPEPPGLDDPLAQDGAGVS

Compound	Activity [1]	Activity [2]	Activity [3]	Activity [4]	inhibition [5]	inhibition [6]	inhibition [7]	fold change (FC) [8]	fold change (FC) [9]	fold change (FC) [10]
Nc1scc(CN2CCN(Cc3ccc(F)cc3)CC2)c1C(=O)c1ccc(Cl)cc1	2.2%	-3.9%	-34%	-82%	0%	0%	1%	3.7	0.9	3.1
Nc1scc(CN2CCN(CCCc3ccc(Cl)cc3)CC2)c1C(=O)c1ccc(Cl)cc1	0%	-3%	-30%	-76%	0%	0%	0%	1.6	0.9	1.6
Nc1scc(CN2CCN(CCc3ccc(Cl)cc3)CC2)c1C(=O)c1ccc(Cl)cc1	1.2%	-3.1%	-32%	-76%	1%	0%	2%	3.1	1	3.4
Nc1scc(CN2CCN(C3CCCCCC3)CC2)c1C(=O)c1ccc(Cl)cc1	2.9%	13%	3.7%	-25%	0%	0%	0%	1.1	0.9	1.2
Nc1scc(CN2CCN(c3ccncc3)CC2)c1C(=O)c1ccc(Cl)cc1	-4%	1.4%	-8.3%	-15%	1%	0%	2%	1.1	0.9	1.2

Continued, values first:

Activity [1]	Activity [2]	Activity [3]	Activity [4]	inhibition [5]	inhibition [6]	inhibition [7]	fold change (FC) [8]	fold change (FC) [9]	fold change (FC) [10]	Compound
-2.1%	2%	-5.2%	-18%	2%	1%	0%	1.2	0.9	1.4	Nc1scc(CN2CCN(c3ccccc3Cl)CC2)c1C(=O)c1ccc(Cl)cc1
3.1%	-13%	-59%	-80%	1%	0%	2%	4.7	1	3.8	Nc1scc(CN2CCN(c3cc(F)ccc3F)CC2)c1C(=O)c1ccc(Cl)cc1
-13%	-5.2%	-66%	-79%	0%	0%	0%	4.8	1	4	Nc1scc(CN2CCN(c3cccc(F)c3F)CC2)c1C(=O)c1ccc(Cl)cc1
-1%	-22%	-69%	-74%	1%	0%	1%	5.8	1	4.5	Nc1scc(CN2CCN(c3cc(Cl)cc(Cl)c3)CC2)c1C(=O)c1ccc(Cl)cc1
15%	0%	-2.2%	-47%	0%	0%	1%	3.3	0.9	2.9	Nc1scc(CN2CCN(c3c(Cl)cccc3Cl)CC2)c1C(=O)c1ccc(Cl)cc1

Reference: ChEMBL document CHEMBL1932980, “Structure-activity relationships of 2-amino-3-aroyl-4-[(4-arylpiperazin-1-yl)methyl]thiophenes. Part 2: Probing the influence of diverse substituents at the phenyl of the arylpiperazine moiety on allosteric enhancer activity at the A₁ adenosine receptor” (Bioorg Med Chem, 2012)
